Among the data in ChEMBL document CHEMBL1152798, “Unsymmetrically disubstituted urea derivatives: a potent class of antiglycating agents” (Bioorg Med Chem, 2009) are IC50 values, retold here.

This data set in a line: Antiglycation activity of compound assessed as inhibition of BSA-derived advance glycated end product formation after 7 days by spectrofluorimeter. Type of data set: physicochemical. Put shortly: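 BSA (10 mg/mL) mixed with anhydrous glucose (50 mg/mL) and test sample in equal parts, in sodium phosphate buffer pH 7.4 (67 mM Na2HPO4, 3 mM sodium azide), incubated 37 °C for 7 days. Protein precipitated with TCA and centrifuged, pellet washed with 10% TCA, then redissolved in PBS. AGE fluorescence read at excitation 370 nm, emission 440 nm. % inhibition computed against glycated control (BSA + glucose + buffer).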

Broadly, the IC50 is the concentration at which inhibition is half-maximal. `O=C(Nc1ccccc1)Nc1cccc(Br)c1`: the 50% inhibitory concentration (IC50) (read-out: IC50) was found to be 4.26 µM.
Turning to `COc1ccc(NC(=O)Nc2ccccc2)cc1`, the IC50 (read-out: IC50) was 8.4 µM.
In the case of `Cc1cccc(C)c1NC(=O)Nc1ccccc1`, the concentration for half-maximal inhibition (IC50) entry is “Not Active”.
As to `Cc1cc(C)cc(NC(=O)Nc2ccccc2)c1`, the IC50 result was “Not Active”.
Turning to `O=C(Nc1cccc(Cl)c1)Nc1ccccc1Br`, the IC50 (read-out: IC50) amounted to 6.6 µM.
Still for that read-out and setting: the figure for `COc1cccc(NC(=O)Nc2cccc(Cl)c2)c1` is 5.8 µM; for `Cc1ccc(NC(=O)Nc2ccccc2)cc1C` it is 9 µM.
Regarding `O=C(Nc1ccccc1)Nc1ccc(Cl)c(Cl)c1`, the concentration for half-maximal inhibition (IC50) (read-out: IC50) is 838 µM.
Same read-out and setting: the figure for `O=C(Nc1cccc(Cl)c1)Nc1cccc(Br)c1` is 8.16 µM; for `O=C(Nc1ccc(Br)cc1)Nc1cccc(Cl)c1` it is 6.4 µM; for `COc1ccccc1NC(=O)Nc1cccc(Cl)c1` it is 7.02 µM.
With `Cc1ccc(NC(=O)Nc2cccc(Cl)c2)c(C)c1`, the half-maximal inhibitory concentration (IC50) result is recorded as “Not Active”.
Regarding `COc1cccc(NC(=O)Nc2ccccc2)c1`, the IC50 (read-out: IC50) amounted to 229 µM.
`Cc1ccc(NC(=O)Nc2cccc(Cl)c2)cc1C`: the IC50 entry is “Not Active”.
Same read-out and setting: the entry for `Cc1ccc(C)c(NC(=O)Nc2cccc(Cl)c2)c1` is “Not Active”.
Take `Cc1cccc(C)c1NC(=O)Nc1cccc(Cl)c1`: the concentration for half-maximal inhibition (IC50) entry is “Not Active”.
On the same count and under the same terms, the entry for `Cc1cccc(NC(=O)Nc2cccc(Cl)c2)c1C` is “Not Active”.
For the compound `Cc1cc(C)cc(NC(=O)Nc2cccc(Cl)c2)c1`, the IC50 (read-out: IC50) was found to be 906 µM.
On the same count and under the same terms, the figure for `COc1ccc([N+](=O)[O-])cc1NC(=O)Nc1cccc(Cl)c1` is 408 µM.
As to `Cc1cccc(NC(=O)Nc2ccccc2)c1C`, the half-inhibitory concentration (IC50) entry is given as “Not Active”.
As to `O=C(Nc1ccccc1)Nc1cccc([N+](=O)[O-])c1`, the IC50 (read-out: IC50) worked out at 7.27 µM.
Still for that read-out and setting: the figure for `COc1ccc([N+](=O)[O-])cc1NC(=O)Nc1ccccc1` is 162 µM; for `O=C(Nc1ccccc1)Nc1ccccc1Br` it is 120 µM.
For the compound `Cc1ccc(NC(=O)Nc2ccccc2)c(C)c1`, the IC50 result is on record as “Not Active”.
In the case of `Cc1ccc(C)c(NC(=O)Nc2ccccc2)c1`, the IC50 result is listed as “Not Active”.
For the compound `O=C(Nc1ccccc1)Nc1ccc(Br)cc1`, for the setting “read-out: IC50”, the half-inhibitory concentration (IC50) is 6.1 µM.
The same measure, in the same setting: the figure for `COc1ccc(NC(=O)Nc2cccc(Cl)c2)cc1` is 7.14 µM.
Turning to `O=C(Nc1cccc(Cl)c1)Nc1ccc(Cl)c(Cl)c1`, the 50% inhibitory concentration (IC50) (read-out: IC50) came to 15.2 µM.
On the same count and under the same terms, the figure for `C[C@@H]1O[C@@H](OC[C@H]2O[C@@H](Oc3c(-c4ccc(O)c(O)c4)oc4cc(O)cc(O)c4c3=O)[C@H](O)[C@@H](O)[C@@H]2O)[C@H](O)[C@H](O)[C@H]1O` [RUTIN] is 41.9 µM.
